Each structure is given as a SMILES string. Converted amounts (≈) assume the structure as drawn.

In general, inhibition refers to how much of the control response was suppressed. Broadly, the IC50 is the concentration at which inhibition is half-maximal.

Format in all cases: functional
The test system of test [1] is Radical scavenging activity. The test is described as follows: Antioxidant activity assessed as inhibition of DPPH free radical production at 25 ug/mL after 30 mins by spectrophotometric analysis relative to control. The method in brief:
(§1)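 Test compound in methanol added to 0.004% (w/v) methanolic DPPH at a 1:4 volume ratio. Incubated 30 min at room temperature. Absorbance read against blank at 517 nm.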
Background: DPPH is a stable violet radical that fades when it is reduced.

For test [2], the system named is Radical scavenging activity. The test is described as follows: Antioxidant activity assessed as inhibition of DPPH free radical production at 50 ug/mL after 30 mins by spectrophotometric analysis relative to control. The gist of the method:
as §1

Test [3] concerns Radical scavenging activity. The test is described as follows: Antioxidant activity assessed as inhibition of DPPH free radical production at 75 ug/mL after 30 mins by spectrophotometric analysis relative to control. The gist of the method: as §1
For test [4], the system named is Radical scavenging activity. The test is described as follows: Antioxidant activity assessed as inhibition of DPPH free radical production at 100 ug/mL after 30 mins by spectrophotometric analysis relative to control. The gist of the method: as §1
The subject of test [5] is Radical scavenging activity. The test is described as follows: Antioxidant activity assessed as inhibition of DPPH free radical production after 30 mins by spectrophotometric analysis. The gist of the method: as §1
Test [6] in a line: Antioxidant activity assessed as inhibition of nitric oxide free radical production at 25 ug/mL after 150 mins by Griess method relative to control. The gist of the method:
(§2)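 NO generated from sodium nitroprusside (10 mM) in 0.2 M phosphate buffered saline, pH 7.4, with compound at […]. Incubated 150 min at 25 °C. An aliquot was mixed 1:1 with Griess reagent (1% sulfanilamide, 2% H3PO4, 0.1% naphthylethylenediamine dihydrochloride).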
Background: The Griess reaction detects nitrite, a stable product of nitric oxide.

The nature of test [7]: Antioxidant activity assessed as inhibition of nitric oxide free radical production at 50 ug/mL after 150 mins by Griess method relative to control. The method in brief: as §2
The nature of test [8]: Antioxidant activity assessed as inhibition of nitric oxide free radical production at 75 ug/mL after 150 mins by Griess method relative to control. The gist of the method:
as §2

Test [9] can be described thus: Antioxidant activity assessed as inhibition of nitric oxide free radical production at 100 ug/mL after 150 mins by Griess method relative to control. The gist of the method:
as §2

A short description of test [10]: Antioxidant activity assessed as inhibition of nitric oxide free radical production after 150 mins by Griess method. The method in brief:
as §2

Test [11] in a line: Antioxidant activity assessed as inhibition of H2O2 radical scavenging activity at 25 ug/mL by spectrophotometric analysis relative to control. The method in brief:
(§3)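 H2O2 (40 mM) prepared in phosphate buffer, pH 7.4. Compounds at […] in phosphate buffer were added to the H2O2 solution. Absorbance of the mixture was read at 230 nm, and percent H2O2 scavenging was calculated.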

Test [12] is described as follows: Antioxidant activity assessed as inhibition of H2O2 radical scavenging activity at 50 ug/mL by spectrophotometric analysis relative to control. The method in brief:
as §3

A short description of test [13]: Antioxidant activity assessed as inhibition of H2O2 radical scavenging activity at 75 ug/mL by spectrophotometric analysis relative to control. The gist of the method:
as §3

Test [14] can be described thus: Antioxidant activity assessed as inhibition of H2O2 radical scavenging activity at 100 ug/mL by spectrophotometric analysis relative to control. The gist of the method:
as §3

Test [15] can be described thus: Antioxidant activity assessed as inhibition of H2O2 radical scavenging activity by spectrophotometric analysis. The method in brief: as §3

With `Cc1c(-c2nnc(-c3ccc(Cl)cc3)o2)sc2ncnc(Nc3ccc(F)cc3)c12`, the inhibition amounted to 70.6% in test [1]; 74.2% in test [2]; 77.8% in test [3]; 81.9% in test [4]; 71.8% in test [6]; 76.3% in [7]. Further, the inhibition in test [8] was 79.7%; in test [9], 83.6%; in test [11], 64.1%; in [12], 67.4%; in [13], 69.8%; in [14], 72.6%. The IC50 in [5] was found to be 17.7 µg/mL (≈ 40.4 µM); in test [10], 17.39 µg/mL (≈ 39.7 µM); in [15], 19.49 µg/mL (≈ 44.5 µM).
With `Cc1c(-c2nnc(-c3ccc([N+](=O)[O-])cc3)o2)sc2ncnc(Nc3ccc(F)cc3)c12`, the inhibition in test [1] was 59.7%; in [2], 64.5%; in test [3], 68.9%; in test [4], 72.2%; in test [6], 62%; in test [7], 66.8%. Further, the inhibition in test [8] was 70.9%; in test [9], 73.9%; in test [11], 53.1%; in [12] it was 56.6%; in [13], 60%; in [14] it was 64.2%. In addition, the values for the IC50 in test [5], in [10] and in [15] were 20.92 µg/mL (≈ 46.7 µM), 20.14 µg/mL (≈ 44.9 µM) and 23.54 µg/mL (≈ 52.5 µM), respectively.
For `Cc1c(-c2nnc(-c3ccc(Cl)cc3)o2)sc2ncnc(Nc3ccc(Cl)cc3)c12`, the inhibition in test [1] worked out at 64.7%; in test [2], 68.4%; in [3] it was 73.8%; in [4], 77.5%; in [6], 68.4%; in [7], 70.6%. Besides, the inhibition in test [8] was 74.2%; in [9], 79.4%; in test [11], 58.3%; in [12], 62.3%; in test [13] it was 65.7%; in test [14] it was 69.8%. In addition, the figures for the half-maximal inhibitory concentration (IC50) in test [5], in [10] and in test [15] were 19.31 µg/mL (≈ 42.5 µM), 18.27 µg/mL (≈ 40.2 µM) and 21.22 µg/mL (≈ 46.7 µM), respectively.
Regarding `Cc1c(-c2nnc(-c3ccc(Cl)cc3)o2)sc2ncnc(Nc3ccc(F)cc3F)c12`, the inhibition in test [1] was 76.4%; in test [2] it was 79.7%; in test [3] it was 83.3%; in test [4] it was 85.8%; in test [6], 78.2%; in test [7], 83.3%. Moreover, the inhibition in [8] turned out to be 84.6%; in test [9] it was 86.2%; in test [11] it was 68.4%; in test [12] it was 71.7%; in test [13], 74.5%; in [14], 79.7%. Besides, the values for the concentration for half-maximal inhibition (IC50) in [5], in [10] and in test [15] were 16.35 µg/mL (≈ 35.9 µM), 15.98 µg/mL (≈ 35.1 µM) and 18.26 µg/mL (≈ 40.1 µM), respectively.
Regarding `Cc1c(-c2nnc(-c3ccccc3)o2)sc2ncnc(Nc3ccc(Cl)cc3)c12`, the inhibition was 69.3% in test [1]; 71.6% in [2]; 76.8% in test [3]; 81.3% in test [4]; 71.3% in test [6]; 74.8% in test [7]. The inhibition in [8] came out at 77.1%; in test [9], 82.9%; in test [11], 61.1%; in test [12], 63.8%; in [13], 68.2%; in test [14], 71.6%. In addition, the IC50 in [5] was 18.03 µg/mL (≈ 42.9 µM); in [10] it was 17.54 µg/mL (≈ 41.8 µM); in test [15], 20.47 µg/mL (≈ 48.8 µM).
Take `Cc1c(-c2nnc(-c3ccc([N+](=O)[O-])cc3)o2)sc2ncnc(Nc3ccc(Cl)cc3)c12`: the inhibition in [1] turned out to be 52.7%; in [2] it was 58.2%; in test [3] it was 61.4%; in test [4] it was 67.8%; in test [6], 61%; in test [7], 63.5%. The inhibition was 67.6% in test [8]; 72.4% in test [9]; 51.4% in test [11]; 54% in [12]; 58.1% in test [13]; 63.7% in test [14]. For the same molecule, the IC50 in [5] is 23.7 µg/mL (≈ 51 µM); in test [10], 20.49 µg/mL (≈ 44.1 µM); in test [15], 24.33 µg/mL (≈ 52.3 µM).
Turning to `Cc1c(-c2nnc(-c3ccc([N+](=O)[O-])cc3)o2)sc2ncnc(Nc3ccc(F)c(Cl)c3)c12`, the inhibition in test [1] was determined as 48.6%; in [2] it was 52.9%; in [3], 56.6%; in test [4], 61.9%; in test [6] it was 53.6%; in test [7] it was 56.5%. The inhibition was determined as 60% in test [8]; 64.3% in test [9]; 45% in test [11]; 47.4% in test [12]; 50.4% in [13]; 53.6% in test [14]. The IC50 in test [5] was determined as 25.69 µg/mL (≈ 53.2 µM); in test [10] it was 23.3 µg/mL (≈ 48.3 µM); in test [15] it was 27.76 µg/mL (≈ 57.5 µM).
Regarding `Cc1c(-c2nnc(-c3ccc(Cl)cc3)o2)sc2ncnc(Nc3ccc(F)c(Cl)c3)c12`, the inhibition was determined as 63.9% in test [1]; 67.9% in test [2]; 71.5% in test [3]; 76.6% in test [4]; 64.4% in [6]; 69.2% in test [7]. For the same molecule, the inhibition in test [8] came to 74.7%; in test [9], 79.5%; in [11], 61.9%; in test [12], 64.5%; in [13], 68.2%; in test [14], 71.9%. Besides, the concentration for half-maximal inhibition (IC50) was 19.57 µg/mL (≈ 41.4 µM) in [5], 19.41 µg/mL (≈ 41.1 µM) in test [10] and 20.18 µg/mL (≈ 42.7 µM) in [15].
For `Cc1c(-c2nnc(-c3ccc([N+](=O)[O-])cc3)o2)sc2ncnc(Nc3ccc(F)cc3F)c12`, the inhibition in test [1] is 64.6%; in [2] it was 69.5%; in test [3] it was 73.9%; in [4], 77.8%; in [6], 63.6%; in test [7], 71.4%. Also, the inhibition in test [8] amounted to 76.2%; in test [9], 79%; in test [11], 54.4%; in test [12] it was 58.1%; in test [13], 62.8%; in test [14], 66.2%. Further, the IC50 in [5] was found to be 19.34 µg/mL (≈ 41.5 µM); in [10], 19.66 µg/mL (≈ 42.2 µM); in test [15] it was 22.98 µg/mL (≈ 49.3 µM).
With `Cc1c(-c2nnc(-c3ccccc3)o2)sc2ncnc(Nc3ccc(F)cc3F)c12`, the inhibition in test [1] came out at 73.9%; in test [2], 77.4%; in test [3], 79.6%; in test [4] it was 83.8%; in [6] it was 75.2%; in test [7] it was 79.5%. Further, the inhibition was found to be 82.6% in [8]; 85.4% in [9]; 63.9% in [11]; 65.5% in test [12]; 69% in test [13]; 72.5% in [14]. Moreover, the concentration for half-maximal inhibition (IC50) turned out to be 16.91 µg/mL (≈ 40.1 µM) in test [5], 16.61 µg/mL (≈ 39.4 µM) in [10] and 19.57 µg/mL (≈ 46.4 µM) in test [15].

(Values after ChEMBL document CHEMBL2150985, “Synthesis and antioxidant activity of 1,3,4-oxadiazole tagged thieno[2,3-d]pyrimidine derivatives” (Eur J Med Chem, 2012).)
